The IC50 is the concentration at which inhibition is half-maximal.

Activity calls are given as the source filed them. The calls are words filed in the database; no cut-off is given here. A value given as a limit tells only on which side of the number the result lay.

The subject of data set [1] is HCC70. Put plainly: Antiproliferative activity against human HCC70 cells assessed as reduction in cell proliferation measured after 72 hrs by celltiter-glo assay. The data set is classed as functional, cell-based. Conditions: HCC70, 72 h. Put shortly: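 Cells in RPMI 1640 with 10% heat-inactivated FBS at 37°C and 5% CO₂ were seeded at 2 to 3 × 10³ per well. […] Growth was read as cellular ATP by CellTiter-Glo.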
On the technique in general: In ATP-based viability assays light output follows the ATP content of the culture.

Data set [2] relates to NCI-H460. Kind of data set: Synergistic antiproliferative activity against human NCI-H460 cells assessed as combination index at ED50 measured after 72 hrs in presence of erlotinib by celltiter-glo assay. The data set is classed as functional.
Data set [3] relates to MDA-MB-468. Put plainly: Synergistic antiproliferative activity against human MDA-MB-468 cells assessed as combination index at ED50 measured after 72 hrs in presence of lapatinib by celltiter-glo assay. The data set is classed as functional. Summed up:
(§1)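 Cells grown in RPMI 1640 with 10% heat-inactivated FBS at 37°C, 5% CO₂. Seeded at 2 to 3 × 10³ per well; drugs added 24 h later. […] Viability read as cellular ATP by CellTiter-Glo. CI calculated by Chou–Talalay from median-effect plots at ED50, ED75 and ED90.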

Data set [4] concerns HCC1954. Put plainly: Synergistic antiproliferative activity against human HCC1954 cells assessed as combination index at ED75 measured after 72 hrs in presence of lapatinib by celltiter-glo assay. The data set is classed as functional. Put shortly: as §1
For data set [5], the system named is NCI-N87. Kind of data set: Synergistic antiproliferative activity against human NCI-N87 cells assessed as combination index at ED90 measured after 72 hrs in presence of lapatinib by celltiter-glo assay. Type of data set: functional.
In data set [6] the target is RAC-alpha serine/threonine-protein kinase (Homo sapiens) (UniProt P31749). Put plainly: Inhibition of AKT in human A-431 cells assessed as reduction in AKT phosphorylation at S473 residue at 5 umol/L measured after 5 hrs in presence of erlotinib by Western blot analysis. Conditions: dose 5.0 µmol/L. The data set is classed as cell-based. Put shortly:
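Cells were lysed in Tris-HCl pH 7.5, 150 mM NaCl, 1% Triton X-100 with protease and phosphatase inhibitors. Lysates were run on SDS-PAGE, transferred to nitrocellulose and probed with phospho-specific antibodies.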
For orientation: Immunoblotting shows a protein as a band on a membrane.

Data set [7] concerns HCC1954. Kind of data set: Synergistic antiproliferative activity against human HCC1954 cells assessed as combination index at ED50 measured after 96 hrs in presence of lapatinib by celltiter-glo assay. Type of data set: functional.
Another data set relates to SK-BR-3. Kind of data set: Synergistic antiproliferative activity against human SK-BR-3 cells assessed as combination index at ED90 treated 24 hrs prior to lapatinib and measured after 72 hrs by celltiter-glo assay. The conditions noted are these: time 96 hrs. Type of data set: functional.
Data set [8] deals with NCI-N87. Put plainly: Synergistic antiproliferative activity against lapatinib pretreated human NCI-N87 cells assessed as combination index at ED90 measured after 72 hrs by celltiter-glo assay. Type of data set: functional.
The test system of another data set is BT-474. Kind of data set: Synergistic antiproliferative activity against human BT-474 cells assessed as combination index at ED75 measured after 72 hrs in presence of docetaxel by celltiter-glo assay. Type of data set: functional. Put shortly:
as §1

The next data set deals with ZR-75-1. Kind of data set: Synergistic antiproliferative activity against human ZR-75-1 cells assessed as combination index at ED50 measured after 72 hrs in presence of docetaxel by celltiter-glo assay. Type of data set: functional.
Data set [9] deals with BT-20. Put plainly: Synergistic antiproliferative activity against human BT-20 cells assessed as combination index at ED50 measured after 72 hrs in presence of docetaxel by celltiter-glo assay. Type of data set: functional. Summed up: as §1
Data set [10] concerns HCC70. Kind of data set: Synergistic antiproliferative activity against human HCC70 cells assessed as combination index at ED50 measured after 72 hrs in presence of docetaxel by celltiter-glo assay. Type of data set: functional. Put shortly:
as §1

Data set [11] has as its system BT-20. Kind of data set: Synergistic antiproliferative activity against human BT-20 cells assessed as combination index at ED75 measured after 72 hrs in presence of docetaxel by celltiter-glo assay. The data set is classed as functional. Summed up:
as §1

Data set [12] relates to MDA-MB-468. Kind of data set: Synergistic antiproliferative activity against human MDA-MB-468 cells assessed as combination index at ED75 measured after 72 hrs in presence of docetaxel by celltiter-glo assay. Type of data set: functional. Put shortly: as §1
The test system of data set [13] is BT-20. Put plainly: Synergistic antiproliferative activity against human BT-20 cells assessed as combination index at ED90 measured after 72 hrs in presence of docetaxel by celltiter-glo assay. Type of data set: functional. Summed up:
as §1

Data set [14] has as its system NCI-H460. Kind of data set: Synergistic antiproliferative activity against human NCI-H460 cells assessed as combination index at ED90 measured after 72 hrs in presence of 5-FU by celltiter-glo assay. Type of data set: functional.
The next data set deals with A2780. Kind of data set: Cell cycle arrest in human A2780 cells assessed as increase in accumulation of cells at sub-G1 phase at 0.12 to 3 umol/L measured after 72 hrs in presence of carboplatin by propidium iodide staining based flow cytometry relative to control. The data set is classed as functional. Conditions: dose 0.12-3 µmol/L, at 0.12 to 3 µM. On the technique in general: Flow cytometry measures light scatter and fluorescence of single cells or particles in a stream.

The test system of data set [15] is NCI-H460. Kind of data set: Antitumor activity against human NCI-H460 cells xenografted in CD1 nude mouse assessed as reduction in tumor volume at 120 mg/kg, po administered 3 times per week for 2 weeks by caliper method. The data set is classed as functional, organism-based. Summed up:
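NCI-H460 cells were injected s.c. in Matrigel/PBS into CD1-nude mice (female in the carboplatin study). Mice were randomized at 0.2 cm³, n = 5. Carboplatin was given at 50 mg/kg or gemcitabine at 100 mg/kg, i.v. in saline, on days 0 and 7. MK-2206 (30% Captisol) was given at 120 mg/kg po on days 0, 2, 4, 7, 9, 11. Tumors measured by caliper twice weekly.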

Data set [16] can be described thus: Toxicity in human NCI-H460 cells xenografted CD1 nude mouse assessed as body weight loss at 120 mg/kg, po administered 3 times per week for 2 weeks measured on day 14 to 16. The conditions noted are these: in vivo, 336 h, time 14-16 day. Type of data set: organism-based. Summed up:
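NCI-H460 cells in 50% Matrigel/PBS injected s.c. into flank of CD1-nude mice; randomized at mean tumour 0.2 cm³ (n = 5). MK-2206 in 30% Captisol, 120 mg/kg p.o. days 0, 2, 4, 7, 9, 11. Carboplatin 50 mg/kg i.v. in saline days 0 and 7 (from day 12 after implant), or gemcitabine 100 mg/kg i.v. in saline days 0 and 7 (from day 8). Body weight monitored.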

The next data set deals with NCI-H441. Put plainly: Synergistic antiproliferative activity against human NCI-H441 cells assessed as combination index at ED25 to ED90 measured after 72 hrs in presence of carboplatin by celltiter-glo assay. Type of data set: functional.
The subject of another data set is NCI-H661. Put plainly: Synergistic antiproliferative activity against human NCI-H661 cells assessed as combination index at ED25 to ED90 measured after 72 hrs in presence of gemcitabine by celltiter-glo assay. The data set is classed as functional.
For another data set, the system named is NCI-H1703. Put plainly: Synergistic antiproliferative activity against human NCI-H1703 cells assessed as combination index at ED25 to ED90 measured after 72 hrs in presence of gemcitabine by celltiter-glo assay. The data set is classed as functional.
In data set [17] the target is RAC-alpha serine/threonine-protein kinase (Homo sapiens) (UniProt P31749). Put plainly: Inhibition of AKT phosphorylation at S473 residue in human NCI-H1993 cells at 3 umol/L measured after 4 to 24 hrs in presence of gemcitabine by MSD assay. The conditions noted are these: time 4-24 hrs.
RAC-alpha serine/threonine-protein kinase (Homo sapiens), sequence (P31749 whole entry): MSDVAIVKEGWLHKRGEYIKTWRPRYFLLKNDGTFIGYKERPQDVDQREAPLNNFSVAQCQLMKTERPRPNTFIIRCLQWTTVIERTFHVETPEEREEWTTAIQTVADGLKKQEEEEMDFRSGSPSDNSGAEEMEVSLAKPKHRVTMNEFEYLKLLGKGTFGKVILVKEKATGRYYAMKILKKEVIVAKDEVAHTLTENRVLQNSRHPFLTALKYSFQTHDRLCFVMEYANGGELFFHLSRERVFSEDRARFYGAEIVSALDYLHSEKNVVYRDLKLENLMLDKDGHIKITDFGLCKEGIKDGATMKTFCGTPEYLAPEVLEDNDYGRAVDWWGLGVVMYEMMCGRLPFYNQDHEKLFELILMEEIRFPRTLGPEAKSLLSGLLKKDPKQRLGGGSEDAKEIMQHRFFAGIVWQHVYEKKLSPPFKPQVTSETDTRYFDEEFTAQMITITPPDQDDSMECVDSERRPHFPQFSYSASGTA

As for `Cl.NC1(c2ccc(-c3nc4ccn5c(=O)[nH]nc5c4cc3-c3ccccc3)cc2)CCC1`, the 50% inhibitory concentration (IC50) in the data set on HCC70 [1] is 300 nM. Moreover, the CI50 in the data set on NCI-H460 [2] is reported as 0.34; with MDA-MB-468 [3] it was 0.42; with HCC1954 [7] it was 0.18; in the data set on ZR-75-1, 0.1; in the data set with BT-20 [9] it was 1; in the data set with HCC70 [10], 0.9. Besides, the CI75 in the data set on HCC1954 [4] was determined as 0.13; in the data set with BT-474 it was 0.8; with BT-20 [11], 0.7; in the data set on MDA-MB-468 [12] it was 0.8. Besides, the CI90 in the data set on NCI-N87 [5] amounted to 0.69; in the data set on SK-BR-3 it was 0.18; in the data set on NCI-N87 [8], 0.18; with BT-20 [13], 0.5; in the data set with NCI-H460 [14] it was 0.54. For the same molecule, the inhibition result in [6] and in data set [17] was “Active” each time. Moreover, the Activity with A2780 is given as more than 40%; in data set [16] it was “Non-Toxic”. In the data set on NCI-H460 [15], the outcome was Active. For the same molecule, the CI is recorded as 0.46 in the data set on NCI-H441, 0.53 in the data set with NCI-H661 and 0.43 with NCI-H1703.
